From PubChem BioAssay AID588422 (The Scripps Research Institute Molecular Screening Center, 2011)
Calls of active or inactive are those of the source.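 How the source made its calls: active means IC50 at or below 1 µM; inactive means the rest.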

Target: Protein-arginine deiminase type-4 (Homo sapiens) (UniProt Q9UM07)
Assay: recombinant human PAD4 inhibitors – biochemical, BAEE substrate, citrulline absorbance, 0-60 µM range, late-stage follow-up (AID 588422)
Settings: recombinant PAD4, BAEE citrulline colorimetric absorbance
How it was run: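 System: recombinant PAD4 / Quantity: PAD4 enzyme at 0.2 µM / Also added: BAEE substrate at 10 mM / Compound dosing: 7-point dilution series, 0 to 60 µM final / Schedule: Enzyme–compound preincubation 15 min at 37 °C, then 15 min BAEE reaction / Detection: citrulline colour reaction, A540 / Replication: duplicate measurements per concentration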

Chain of Protein-arginine deiminase type-4 (Homo sapiens) (Q9UM07 whole entry, looked up): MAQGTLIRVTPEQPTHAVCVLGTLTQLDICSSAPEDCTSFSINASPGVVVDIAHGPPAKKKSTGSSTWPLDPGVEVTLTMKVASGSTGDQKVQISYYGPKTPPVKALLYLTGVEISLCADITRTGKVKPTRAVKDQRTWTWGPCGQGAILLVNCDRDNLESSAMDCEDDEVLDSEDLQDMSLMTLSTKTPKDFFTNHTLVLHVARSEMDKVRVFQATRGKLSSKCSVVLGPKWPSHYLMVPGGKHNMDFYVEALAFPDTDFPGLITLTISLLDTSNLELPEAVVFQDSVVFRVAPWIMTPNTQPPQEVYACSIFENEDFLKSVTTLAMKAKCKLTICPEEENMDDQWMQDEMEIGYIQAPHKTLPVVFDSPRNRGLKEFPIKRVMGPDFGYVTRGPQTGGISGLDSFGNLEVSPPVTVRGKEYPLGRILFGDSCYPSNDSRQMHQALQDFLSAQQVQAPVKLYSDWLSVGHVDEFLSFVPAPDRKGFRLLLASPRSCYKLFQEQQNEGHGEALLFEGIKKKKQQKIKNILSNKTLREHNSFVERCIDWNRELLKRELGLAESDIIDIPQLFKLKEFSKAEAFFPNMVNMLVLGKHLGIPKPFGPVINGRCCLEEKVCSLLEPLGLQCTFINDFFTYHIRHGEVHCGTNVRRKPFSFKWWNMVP

IC50: inactive
Compound: COC(=O)c1cccc(-c2ccc3c(n2)C(=O)C(Br)=CC3=O)n1
